Published values from different studies.
Each line is one published result; the experiments were not run side by side.
EGFR C797S/L858R/T790M: Epidermal growth factor receptor (EGFR, Homo sapiens, UniProt P00533, C797S/L858R/T790M)
APC: Adenomatous polyposis coli protein (APC, Homo sapiens, UniProt P25054)
EGFR: Epidermal growth factor receptor (EGFR, Homo sapiens, UniProt P00533)
AMY1A: Alpha-amylase 1A (AMY1A, Homo sapiens, UniProt P0DUB6)
Ephx2: Bifunctional epoxide hydrolase 2 (Ephx2, Mus musculus, UniProt P34914)

C=CC(=O)Nc1cc2c(Nc3ccc(OCc4ccccn4)c(Cl)c3)ncnc2cc1OCCN1CCOCC1 — IC50 (Epidermal growth factor receptor (EGFR, Homo sapiens, UniProt P00533, L858R/T790M); enzyme activity; inhibitor): 1.5 nM
Cc1ncc(CN2CCc3ccccc3C2)c2cc(C(=O)c3ccc4c(c3)OCCO4)oc12 — IC50 (EGFR C797S/L858R/T790M; enzyme activity; inhibitor; ADP detection): 42.7 nM
CC(C)C[C@H](NC(=O)[C@H](Cc1ccc2ccccc2c1)NC(=O)[C@H](CCC(=O)O)NC(=O)c1cccc(F)c1)C(=O)NC1CC1c1ccccc1 (stereo partly drawn) — IC50 (APC; ligand displacement; FP): 29500 nM
Cc1ccc2c(-c3cc4c(CN5CCN(Cc6ccccn6)CC5)cnc(C)c4o3)cc(=O)oc2c1 — IC50 (EGFR; enzyme activity; inhibitor; ADP detection): 8.38 nM
CC(C)C[C@H](NC(=O)[C@H](Cc1ccc2ccccc2c1)NC(=O)[C@H](CCC(=O)O)NC(=O)C1N=CN=N1)C(=O)NC1CC1c1ccccc1 (stereo partly drawn) — IC50 (APC; ligand displacement; FP): 81300 nM
Oc1ccc([C@@H]2c3c(O)cc(O)cc3[C@@H]3c4c(cc(O)cc4[C@H]2[C@@H]2c4cc(O)cc5c4[C@@H](c4cc(O)cc(O)c4[C@H]2c2ccc(O)cc2)[C@H](c2ccc(O)cc2)O5)O[C@H]3c2ccc(O)cc2)cc1 — IC50 (AMY1A; enzyme activity; inhibitor): 33700 nM
Cc1c(Cc2ccccc2)c(=O)oc2c(C)c(OCC(=O)NN=Cc3ccco3)ccc12 — IC50 (EGFR; enzyme activity; inhibitor; ATP luminescence): 559 nM
COc1cc(C(=O)N[C@@H](CCC(=O)O)C(=O)N[C@@H](Cc2ccc3ccccc3c2)C(=O)N[C@@H](CC(C)C)C(=O)NC2CC2c2ccccc2)ccn1 (stereo partly drawn) — IC50 (APC; ligand displacement; FP): 38900 nM
Oc1ccc([C@@H]2c3c(O)cc(O)cc3[C@@H]3c4c(cc(O)c5c4[C@@H]2[C@H](c2ccc(O)cc2)[C@H]5c2cc(O)cc4c2[C@@H](c2cc(O)cc(O)c2)[C@H](c2ccc(O)cc2)O4)O[C@H]3c2ccc(O)cc2)cc1 — IC50 (AMY1A; enzyme activity; inhibitor): 5300 nM
O=C(Nc1ccc(-c2cccc3ncccc23)cc1)C1CCN(S(=O)(=O)c2ccccc2Cl)CC1 — IC50 (Ephx2; enzyme activity; inhibitor; fluorescence): 17.2 nM
CC(C)C[C@H](NC(=O)[C@H](Cc1ccc2ccccc2c1)NC(=O)[C@H](CCC(=O)O)NC(=O)c1ccnc(Cl)n1)C(=O)NC1CC1c1ccccc1 (stereo partly drawn) — IC50 (APC; ligand displacement; FP): 4270 nM
O=C(Nc1ccc(-c2cnc3ccccc3c2)cc1)C1CCN(S(=O)(=O)c2ccccc2Cl)CC1 — IC50 (Ephx2; enzyme activity; inhibitor; fluorescence): 116 nM
Cc1ncc(CN2CCN(Cc3ccccn3)CC2)c2cc(C(=O)c3ccc4c(c3)OCCO4)oc12 — IC50 (EGFR C797S/L858R/T790M; enzyme activity; inhibitor; ADP detection): 29 nM
CC(C)C[C@H](NC(=O)[C@H](Cc1ccc2ccccc2c1)NC(=O)[C@H](CCC(=O)O)NC(=O)c1ccccn1)C(=O)NC1CC1c1ccccc1 (stereo partly drawn) — IC50 (APC; ligand displacement; FP): 30200 nM
O=C(Nc1ccc(-c2ccc3ncccc3c2)cc1)C1CCN(S(=O)(=O)c2ccccc2Cl)CC1 — IC50 (Ephx2; enzyme activity; inhibitor; fluorescence): 87.7 nM
